PfG6PD inh: PfG6PD enzyme inhibitors, primary screen, biochemical, fluorescence intensity, uHTS; PfGluPho enzyme, NADPH resazurin-diaphorase fluorescence; inhibition, % at 20 µM; glucose-6-phosphate dehydrogenase-6-phosphogluconolactonase (Plasmodium falciparum 3D7); 0.78% of 350,000 active;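 active means inhibition reaching at least a set limit at 20 µM in the primary screen, cut at about 59% in these data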;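 further: 0% = DMSO wells with substrate and 100% = DMSO wells lacking glucose-6-phosphate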
G6PDH counter: L. mesenteroides G6PDH inhibitors, counter-screen for G6PDH-coupled screening assays, biochemical, Leuconostoc mesenteroides enzyme. glucose-6-phosphate dehydrogenase [Leuconostoc mesenteroides]. Purified L. mesenteroides G6PDH, diaphorase/resazurin coupled fluorescence, 45 min. inhibition, % at 5 µM. 0.12% of 200,000 active. AID 1020, 2008
Diaphorase act: compounds boosting diaphorase resazurin reduction – biochemical, uHTS, resorufin fluorescence, counter-screen for diaphorase-coupled primary assays, primary screen; Diaphorase/resazurin coupled assay, 16 min; hits give high values; 1 = vehicle wells, 0 = NADH-free wells; activation factor at 20 µM; 0.005% of 190,000 active; AID 1229, 2008;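 active means diaphorase activity raised at least twofold by the compound at 20 µM; inactive means activation factor below 2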
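Material: Clostridium kluyveri diaphorase, purified enzyme; Quantity: enzyme 0.07 U/mL final; Medium: HEPES pH 7.4 buffer with MgCl2 and Tween 20; Dosing: single compound dose of 20 µM, 1% DMSO final; Schedule: 16 min reaction at room temperature; Measured by: red resorufin fluorescence at 544/590 nm excitation/emission.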
Lmaj promast: Leishmania major promastigote growth inhibition, primary screen. Leishmania major promastigotes, resazurin fluorescence viability. inhibition, % at 10 µM. 9% of 200,000 active. AID 1063, 2008;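 further: promastigotes grown with compound for 44 hours at 28 °C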
DTT redox prof: compounds producing H2O2 with reducing agent – biochemical, NIH compound library profiling, artefact control for MLSCN library redox annotation, primary screen; activation, % at 10 µM; DTT-dependent redox cycling H2O2, phenol red/HRP absorbance; 100% = 100 µM peroxide control, 0% = buffer; 0.03% of 200,000 active;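 active means activation of at least 50% relative to the plate's high and low controls in the primary single-dose screen; inactive means activation below 50%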;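 further: compound incubated with DTT at 0.8 mM final as the reducing agent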
Diaph inh CS: diaphorase inhibitors and chemical oxidizers, primary screen, counter-screen for diaphorase-coupled primary assays, biochemical, uHTS, resorufin fluorescence | diaphorase resazurin-to-resorufin fluorescence, NADH, 16 min; bacterial (C. kluyveri) enzyme, not human | inhibition, % at 20 µM | 0.69% of 190,000 active;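 active means primary screen inhibition at 20 µM above a set limit, cut at about 50% in these data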;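 further: plate controls were DMSO with full reaction for no effect and wells lacking NADH for full effect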
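System: Diaphorase enzyme from Clostridium kluyveri | Amount: Enzyme working solution with 0.14 U/mL diaphorase | Benchmarks: No-NADH positive control and DMSO neutral control | Signal: Fluorescence of resorufin formed from resazurin, Ex 544/Em 590 nm | Schedule: 16-min room-temperature incubation before reading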
Active calls of the source: *; · = not tested or not shown. This is one part of a sample in which hits are shown more often than they occur. Unless noted, no stated cut-off is given here; in the data, active means inhibition above about 50%; inactive means the rest.

SMILES | PfG6PD inh | G6PDH counter | Diaphorase act | Lmaj promast | DTT redox prof | Diaph inh CS
CC(C)c1nc2sc3c(NCc4ccccc4)ncnc3c2c2c1COC(C)(C)C2 | -4 | -3 | 0.4 | 1 | 1 | 58*
Cc1cc2nc(C)c(Cc3ccccc3)c(=O)n2[nH]1 | 2 | 2 | 0.8 | 97* | -4 | 16
COC(OC)c1ccc(C#N)c(SCc2ccc(C)cc2)n1 | -7 | · | · | · | · | ·
O=C(COc1ccccc1Cl)NCCCNC(=O)c1cccnc1 | -7 | · | · | · | · | ·
COc1ccc(N(CC(=O)NC2CCCCCC2)S(=O)(=O)c2ccccc2)cc1Cl | -8 | · | · | · | · | ·
CCCCn1c(C)cc(C)c(S(=O)(=O)c2ccccc2C)c1=O | -16 | -4 | 0.8 | 97* | 0 | 17
CC1CCCN(Cc2ccc(OCc3ccccc3)cc2)C1 (stereo not drawn) | -3 | · | · | · | · | ·
Cc1cc(C)c(C(=O)/C=C/c2ccc(C(C)C)cc2)c(=O)[nH]1 | -11 | 8 | 0.9 | 84* | -8 | 9
COc1cccc(/C=N/NC(N)=S)c1OCc1cccc(Cl)c1 | 22 | 0 | 0.8 | 70* | 0 | 20
CC1(C)COCN1S(=O)(=O)c1ccc(C(=O)Nc2nnc(-c3ccc(Cl)s3)o2)cc1 | -63 | 3 | 1 | 99* | 0 | 1
O=C(Nc1cc([N+](=O)[O-])ccc1Cl)C(Sc1ccccc1)c1ccccc1 (stereo not drawn) | 16 | -12 | 0.8 | 96* | -1 | 25
CCCn1c(N)c(N(CCOC)C(=O)c2cc3c(s2)CCCCC3)c(=O)[nH]c1=O | 15 | · | · | · | · | ·
CN(C)S(=O)(=O)c1ccc(Cl)c(NC(=O)CNC2(C)CCS(=O)(=O)C2)c1 (stereo not drawn) | -3 | · | · | · | · | ·
COc1cccc2sc(NNC(=O)COc3ccccc3)nc12 | 0 | 1 | 0.9 | 2 | -1 | 9
CCOC(=O)C1=C(C)N=c2s/c(=C\c3ccc(C(=O)O)cc3)c(=O)n2C1c1ccc(F)cc1 (stereo not drawn) | -26 | · | · | · | · | ·
COc1c(C)cc(S(=O)(=O)NCCN2CCOCC2)c(C)c1C | 5 | · | · | · | · | ·
Cc1ccc(/C=N/NC(=O)COc2ccc(Cl)c(C)c2)o1 | 39 | · | · | · | · | ·
CCOc1c(Cl)cc(CNc2ccc(N3CCCC3)cc2)cc1OC | 50 | 12 | 0.3 | 24 | 0 | 74*
COc1ccc(CCNC(=O)c2cccc(C(=O)NCCc3ccc(OC)cc3)n2)cc1 | 6 | · | · | · | · | ·
O=C(COC(=O)c1cccc(OC(F)F)c1)Nc1ncccn1 | 0 | · | · | · | · | ·
O=C1CC(c2ccccc2)Sc2nc3ccccc3n21 (stereo not drawn) | -7 | -2 | 0.9 | -8 | -2 | 14
CCOC(=O)Cn1c(=NC(=O)C2COc3ccccc3O2)sc2cc(S(N)(=O)=O)ccc21 (stereo not drawn) | 15 | 7 | 0.8 | -1 | 0 | 19
COc1ccc(-c2cc3nc(C)c(CCC(=O)NCc4ccc(F)cc4)c(C)n3n2)c(OC)c1 | 12 | 4 | 0.9 | 93* | 1 | 11
CC(NC(=O)C(C)N1C(=O)C2C3CC(C(Br)C3Br)C2C1=O)c1ccccc1 (stereo not drawn) | 15 | 2 | 0.9 | 82* | 0 | 7
COC(=O)C1=C(C)N(c2ccc(C(=O)OC)cc2)C(=O)C1 | -11 | -2 | 0.9 | 24 | 1 | 14
CCCCCCn1c(-c2ccco2)nc2oc3cc(OC)ccc3c(=O)c2c1=O | 4 | -28 | 0.8 | 52* | 2 | 23
CS(=O)(=O)N1CCCC(C(=O)NCCc2ccccc2)C1 (stereo not drawn) | 13 | -1 | 0.9 | -2 | 0 | 9
COc1cccc(-n2nnnc2S(C)(=O)=O)c1 | -5 | -2 | 0.8 | 97* | 0 | 22
Cc1oc(-c2cccs2)nc1CN1CC[C@@](O)(c2ccccc2)[C@H]2CCCC[C@@H]21 | 11 | 7 | 0.8 | 42 | -1 | 19
CNCC/C=C1/c2ccccc2CSc2ccccc21 | -11 | 3 | 0.8 | 90* | 0 | 17

Assay outcomes from PubChem BioAssay.
